pIC50, pKi: −log10 of the molar value.
Target: T1, 5-hydroxytryptamine receptor 1A (Rattus norvegicus, UniProt P19327)
T1 sequence (P19327 whole entry): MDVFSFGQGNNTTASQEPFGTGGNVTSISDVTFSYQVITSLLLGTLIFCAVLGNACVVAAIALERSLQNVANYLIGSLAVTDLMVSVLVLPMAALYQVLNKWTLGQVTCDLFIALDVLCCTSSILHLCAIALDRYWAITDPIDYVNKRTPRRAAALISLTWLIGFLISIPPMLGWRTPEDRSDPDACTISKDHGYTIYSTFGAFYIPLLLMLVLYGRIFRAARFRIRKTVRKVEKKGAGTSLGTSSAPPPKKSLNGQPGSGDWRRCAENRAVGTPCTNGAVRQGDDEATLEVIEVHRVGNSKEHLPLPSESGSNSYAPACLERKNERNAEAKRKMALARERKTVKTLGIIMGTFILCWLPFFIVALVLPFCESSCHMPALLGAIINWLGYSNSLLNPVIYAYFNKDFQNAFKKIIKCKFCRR
Assay: Binding affinity of [3H]-8-OH-DPAT towards 5-hydroxytryptamine 1A receptor in cloned mammalian receptor expressed in cultured cells or from rat whole brain.
Assay type: cell-based
Procedure, shortened: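 Radioligand displacement with [3H]-8-OH-DPAT on membranes from cloned mammalian 5-HT1A receptor expressed in cultured cells.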

Structure (SMILES) | pKi
Fc1ccc(N2CCN(CCC3OCCc4ccccc43)CC2)cc1 (stereo not given) | 6.92
COc1ccc(N2CCN(CC[C@H]3OCCc4ccccc43)CC2)cc1 | < 5.80

Target: Serotonin 2 (5-HT2) receptor (Rattus norvegicus, UniProt P30994+P08909+P14842)
Assay: Binding affinity of [3H]ketanserin towards 5-hydroxytryptamine 2 receptor in cloned mammalian receptor expressed in cultured cells or from rat whole brain.
Assay type: cell-based

Structure (SMILES) | Ki [nM]
Fc1ccc(N2CCN(CCC3OCCc4ccccc43)CC2)cc1 (stereo not given) | 5.8
COc1ccc(N2CCN(CC[C@H]3OCCc4ccccc43)CC2)cc1 | 30

Target: T2, Adrenergic receptor alpha-1 (Rattus norvegicus, UniProt P15823+P23944+P43140)
T2 sequence (P15823 whole entry): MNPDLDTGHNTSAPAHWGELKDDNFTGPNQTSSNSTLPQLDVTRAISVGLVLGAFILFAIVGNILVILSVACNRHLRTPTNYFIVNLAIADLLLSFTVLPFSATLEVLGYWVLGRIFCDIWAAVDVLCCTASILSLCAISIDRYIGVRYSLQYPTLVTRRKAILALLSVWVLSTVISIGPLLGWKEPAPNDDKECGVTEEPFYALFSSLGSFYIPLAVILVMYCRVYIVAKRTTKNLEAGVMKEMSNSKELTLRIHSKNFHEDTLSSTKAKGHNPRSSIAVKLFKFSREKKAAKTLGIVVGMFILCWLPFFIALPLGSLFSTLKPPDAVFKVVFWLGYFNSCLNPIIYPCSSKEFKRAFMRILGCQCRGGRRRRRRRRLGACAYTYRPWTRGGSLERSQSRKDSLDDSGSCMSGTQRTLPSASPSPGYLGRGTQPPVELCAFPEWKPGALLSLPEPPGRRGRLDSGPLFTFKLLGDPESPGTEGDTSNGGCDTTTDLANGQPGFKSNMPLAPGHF
T2 sequence (P23944 whole entry): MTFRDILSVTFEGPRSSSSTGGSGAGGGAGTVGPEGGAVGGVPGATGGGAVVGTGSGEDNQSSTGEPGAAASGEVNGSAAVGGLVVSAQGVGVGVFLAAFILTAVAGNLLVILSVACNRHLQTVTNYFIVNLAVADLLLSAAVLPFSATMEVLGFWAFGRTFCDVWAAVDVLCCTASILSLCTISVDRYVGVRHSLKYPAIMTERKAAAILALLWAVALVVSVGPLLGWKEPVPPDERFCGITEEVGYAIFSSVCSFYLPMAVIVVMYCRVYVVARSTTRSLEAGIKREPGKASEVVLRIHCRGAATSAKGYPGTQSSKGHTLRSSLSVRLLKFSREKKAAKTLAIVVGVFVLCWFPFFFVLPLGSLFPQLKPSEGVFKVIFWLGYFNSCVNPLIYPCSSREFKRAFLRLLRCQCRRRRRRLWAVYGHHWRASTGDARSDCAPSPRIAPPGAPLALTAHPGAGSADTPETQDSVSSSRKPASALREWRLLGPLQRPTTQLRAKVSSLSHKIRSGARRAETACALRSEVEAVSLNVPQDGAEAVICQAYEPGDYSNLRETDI
T2 sequence (P43140 whole entry): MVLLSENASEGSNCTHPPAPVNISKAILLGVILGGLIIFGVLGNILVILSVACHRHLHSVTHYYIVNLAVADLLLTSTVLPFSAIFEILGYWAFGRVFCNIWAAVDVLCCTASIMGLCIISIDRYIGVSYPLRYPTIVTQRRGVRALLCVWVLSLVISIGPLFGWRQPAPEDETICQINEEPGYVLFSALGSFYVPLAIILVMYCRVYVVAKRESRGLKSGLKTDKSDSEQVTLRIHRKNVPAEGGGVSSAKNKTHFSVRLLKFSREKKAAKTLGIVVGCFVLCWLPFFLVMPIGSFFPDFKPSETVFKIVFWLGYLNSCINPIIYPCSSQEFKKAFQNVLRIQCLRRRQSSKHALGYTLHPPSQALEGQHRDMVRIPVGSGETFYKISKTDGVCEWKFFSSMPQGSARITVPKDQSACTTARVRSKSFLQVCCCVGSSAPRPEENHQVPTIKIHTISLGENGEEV
Assay: (§1) […] against binding of [3H]prazosin to cloned mammalian Alpha-1 adrenergic receptor expressed in cultured cells or from rat whole brain […]
Assay type: cell-based

Structure (SMILES) | Ki [nM]
Fc1ccc(N2CCN(CCC3OCCc4ccccc43)CC2)cc1 (stereo not given) | 38

Target: Adrenergic receptor alpha-1 (Rattus norvegicus) (UniProt P15823+P23944+P43140)
Assay: as §1
Assay type: cell-based

Structure (SMILES) | inhibition [%]
COc1ccc(N2CCN(CC[C@H]3OCCc4ccccc43)CC2)cc1 | 36

Target: Translocator protein (Mus musculus, UniProt P50637)
Sequence (P50637 whole entry, looked up): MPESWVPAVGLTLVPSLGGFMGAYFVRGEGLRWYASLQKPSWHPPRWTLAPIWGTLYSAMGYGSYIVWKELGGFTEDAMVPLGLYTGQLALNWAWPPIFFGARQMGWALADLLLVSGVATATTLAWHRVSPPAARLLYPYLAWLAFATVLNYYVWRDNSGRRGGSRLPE
Assay: Displacement of [3H]PK11195 binding from peripheral benzodiazepine receptor in MA-10 mouse tumor Leydig cells
Assay type: cell-based

Structure (SMILES) | pIC50
CCCCCCN(CCCCCC)C(=O)Cc1c(-c2ccc(F)cc2)[nH]c2ccccc12 | 8.00
CN1C(=O)CN=C(c2ccc(Cl)cc2)c2cc(Cl)ccc21 [RO-54864] | 8.00

Target: Translocator protein (Rattus norvegicus, UniProt P16257)
Sequence (P16257 whole entry, looked up): as the sequence (P50637 whole entry, looked up) above, with P2S, E3Q, V67I, D77E, A110V, L113M, V149M, P168T counted along it
Assay: Displacement of [3H]PK11195 binding from peripheral benzodiazepine receptor in C6 rat glioma cell line
Assay type: cell-based

Structure (SMILES) | pIC50
CCCCCCN(CCCCCC)C(=O)Cc1c(-c2ccc(F)cc2)[nH]c2ccccc12 | 8.00

Target: T3, D(4) dopamine receptor (Rattus norvegicus, UniProt P30729)
T3 sequence (P30729 whole entry): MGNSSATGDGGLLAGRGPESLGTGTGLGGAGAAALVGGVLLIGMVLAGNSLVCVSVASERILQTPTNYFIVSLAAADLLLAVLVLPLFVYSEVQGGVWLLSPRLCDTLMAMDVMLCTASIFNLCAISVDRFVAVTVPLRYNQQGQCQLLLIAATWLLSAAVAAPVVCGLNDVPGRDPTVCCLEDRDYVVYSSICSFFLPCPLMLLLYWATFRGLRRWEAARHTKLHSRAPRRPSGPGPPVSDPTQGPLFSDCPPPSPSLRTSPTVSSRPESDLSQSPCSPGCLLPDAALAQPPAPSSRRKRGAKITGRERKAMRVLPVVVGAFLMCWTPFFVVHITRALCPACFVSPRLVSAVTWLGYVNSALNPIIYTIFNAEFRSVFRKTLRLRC
Assay: Binding affinity of [3H]spiperone towards Dopamine receptor D4 expressed in cultured cells or from rat whole brain.
Assay type: cell-based

Structure (SMILES) | pKi
Cc1ccc2c(c1)C(N1CCN(C)CC1)=Nc1cccnc1N2 | 7.68
Fc1ccc(N2CCN(CCC3OCCc4ccccc43)CC2)cc1 (stereo not given) | 8.52
COc1ccc(N2CCN(CC[C@H]3OCCc4ccccc43)CC2)cc1 | 7.60

Target: D(3) dopamine receptor (Rattus norvegicus, UniProt P19020)
Sequence (P19020 whole entry): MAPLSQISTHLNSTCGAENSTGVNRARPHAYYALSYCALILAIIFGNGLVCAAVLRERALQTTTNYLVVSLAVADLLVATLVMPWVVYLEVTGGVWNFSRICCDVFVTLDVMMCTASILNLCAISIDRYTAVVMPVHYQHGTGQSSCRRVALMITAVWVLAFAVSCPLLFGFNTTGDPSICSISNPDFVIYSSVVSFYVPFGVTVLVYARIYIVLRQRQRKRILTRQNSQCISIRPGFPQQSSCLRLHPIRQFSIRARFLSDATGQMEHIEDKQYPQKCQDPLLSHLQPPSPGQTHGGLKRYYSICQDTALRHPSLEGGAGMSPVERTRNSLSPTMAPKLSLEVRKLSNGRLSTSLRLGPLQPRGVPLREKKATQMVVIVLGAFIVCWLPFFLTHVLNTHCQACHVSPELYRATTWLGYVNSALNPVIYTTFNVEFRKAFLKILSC
Assay: Binding affinity of [3H]spiperone towards Dopamine receptor D3 in cloned mammalian receptor expressed in cultured cells or from rat whole brain.
Assay type: cell-based
Procedure, shortened: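 Radioligand displacement on membranes from cloned mammalian receptors expressed in cultured cells. D1 used [3H]SCH23390 and D3 used [3H]spiperone.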

Structure (SMILES) | pKi
Fc1ccc(N2CCN(CCC3OCCc4ccccc43)CC2)cc1 (stereo not given) | 6.62
COc1ccc(N2CCN(CC[C@H]3OCCc4ccccc43)CC2)cc1 | 6.66

Target: D(2) dopamine receptor (Rattus norvegicus, UniProt P61169)
Sequence (P61169 whole entry): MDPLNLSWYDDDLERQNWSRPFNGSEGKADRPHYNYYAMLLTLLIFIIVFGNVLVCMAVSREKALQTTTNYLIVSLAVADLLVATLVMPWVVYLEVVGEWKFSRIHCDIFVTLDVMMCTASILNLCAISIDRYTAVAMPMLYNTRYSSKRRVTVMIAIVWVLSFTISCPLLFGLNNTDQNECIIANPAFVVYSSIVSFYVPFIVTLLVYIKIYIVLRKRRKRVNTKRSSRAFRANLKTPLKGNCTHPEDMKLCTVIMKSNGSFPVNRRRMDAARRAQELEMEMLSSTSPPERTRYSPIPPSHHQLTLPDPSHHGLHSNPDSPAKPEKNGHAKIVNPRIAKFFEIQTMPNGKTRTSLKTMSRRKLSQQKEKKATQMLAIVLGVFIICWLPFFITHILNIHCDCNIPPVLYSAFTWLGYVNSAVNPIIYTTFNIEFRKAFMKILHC
Assay: Binding affinity of [3H]U-86170 towards Dopamine receptor D2 in cloned mammalian receptor expressed in cultured cells or from rat whole brain
Assay type: cell-based

Structure (SMILES) | pKi
Fc1ccc(N2CCN(CCC3OCCc4ccccc43)CC2)cc1 (stereo not given) | 6.80
COc1ccc(N2CCN(CC[C@H]3OCCc4ccccc43)CC2)cc1 | < 5.74

Target: D(1A) dopamine receptor (Rattus norvegicus, UniProt P18901)
Sequence (P18901 whole entry): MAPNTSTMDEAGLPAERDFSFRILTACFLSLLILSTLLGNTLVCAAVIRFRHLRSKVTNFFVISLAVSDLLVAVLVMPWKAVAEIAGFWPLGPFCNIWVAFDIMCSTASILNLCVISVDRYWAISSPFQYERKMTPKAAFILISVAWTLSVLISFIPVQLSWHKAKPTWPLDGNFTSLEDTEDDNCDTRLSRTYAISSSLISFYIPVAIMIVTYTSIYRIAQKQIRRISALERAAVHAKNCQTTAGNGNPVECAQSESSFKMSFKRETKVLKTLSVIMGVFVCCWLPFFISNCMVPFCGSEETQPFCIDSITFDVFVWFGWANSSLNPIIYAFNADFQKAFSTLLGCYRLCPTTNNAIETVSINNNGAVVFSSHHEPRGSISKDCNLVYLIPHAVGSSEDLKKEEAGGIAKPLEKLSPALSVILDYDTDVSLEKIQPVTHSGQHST
Assay: Binding affinity of [3H]SCH-23,390 towards Dopamine receptor D1 in cloned mammalian receptor expressed in cultured cells or from rat whole brain.
Assay type: cell-based

Structure (SMILES) | pKi
Fc1ccc(N2CCN(CCC3OCCc4ccccc43)CC2)cc1 (stereo not given) | 6.39
COc1ccc(N2CCN(CC[C@H]3OCCc4ccccc43)CC2)cc1 | < 5.62

Target: T4, Adrenergic receptor alpha-2 (Rattus norvegicus, UniProt P22086+P19328+P22909)
T4 sequence (P22086 whole entry): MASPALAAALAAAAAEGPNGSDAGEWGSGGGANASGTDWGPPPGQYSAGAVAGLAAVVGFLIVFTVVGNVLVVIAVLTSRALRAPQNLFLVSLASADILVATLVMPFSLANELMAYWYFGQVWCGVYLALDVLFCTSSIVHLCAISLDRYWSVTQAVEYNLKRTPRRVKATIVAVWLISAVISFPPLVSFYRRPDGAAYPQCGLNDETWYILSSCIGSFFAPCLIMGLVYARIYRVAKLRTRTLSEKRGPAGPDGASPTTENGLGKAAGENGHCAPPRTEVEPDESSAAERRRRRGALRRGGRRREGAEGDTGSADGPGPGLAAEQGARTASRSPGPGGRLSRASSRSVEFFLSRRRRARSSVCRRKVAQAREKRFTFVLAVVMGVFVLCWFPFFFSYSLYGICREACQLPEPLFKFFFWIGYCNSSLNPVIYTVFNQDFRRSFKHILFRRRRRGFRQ
T4 sequence (P19328 whole entry): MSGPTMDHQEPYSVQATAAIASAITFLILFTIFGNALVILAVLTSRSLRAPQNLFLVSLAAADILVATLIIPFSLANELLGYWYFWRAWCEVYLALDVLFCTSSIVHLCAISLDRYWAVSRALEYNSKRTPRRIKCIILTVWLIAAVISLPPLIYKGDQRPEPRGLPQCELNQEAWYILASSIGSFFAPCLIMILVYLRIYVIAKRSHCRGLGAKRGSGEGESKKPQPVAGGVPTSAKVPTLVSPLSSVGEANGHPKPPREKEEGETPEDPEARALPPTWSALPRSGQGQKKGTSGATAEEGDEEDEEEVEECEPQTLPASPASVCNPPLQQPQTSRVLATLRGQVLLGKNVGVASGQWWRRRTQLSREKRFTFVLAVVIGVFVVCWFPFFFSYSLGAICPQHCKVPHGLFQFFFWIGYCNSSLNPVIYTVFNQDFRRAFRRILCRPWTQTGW
T4 sequence (P22909 whole entry): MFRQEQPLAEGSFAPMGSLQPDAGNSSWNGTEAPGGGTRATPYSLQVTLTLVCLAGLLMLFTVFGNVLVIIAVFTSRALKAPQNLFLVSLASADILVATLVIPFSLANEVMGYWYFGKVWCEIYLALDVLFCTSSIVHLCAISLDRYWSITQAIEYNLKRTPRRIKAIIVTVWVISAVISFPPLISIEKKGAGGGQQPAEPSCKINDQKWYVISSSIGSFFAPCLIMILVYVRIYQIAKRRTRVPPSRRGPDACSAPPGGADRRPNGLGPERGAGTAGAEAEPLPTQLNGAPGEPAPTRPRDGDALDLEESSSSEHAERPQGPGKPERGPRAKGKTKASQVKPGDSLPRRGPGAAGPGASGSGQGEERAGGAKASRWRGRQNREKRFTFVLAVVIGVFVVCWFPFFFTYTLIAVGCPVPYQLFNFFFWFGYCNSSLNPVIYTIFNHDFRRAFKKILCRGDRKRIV
Assay: […] against binding of [3H]clonidine to cloned mammalian Alpha-2 adrenergic receptor expressed in cultured cells or from rat whole brain

Structure (SMILES) | Ki [nM]
Fc1ccc(N2CCN(CCC3OCCc4ccccc43)CC2)cc1 (stereo not given) | 140

Target: Adrenergic receptor alpha-2 (Rattus norvegicus) (UniProt P22086+P19328+P22909)
Assay: […] against binding of [3H]clonidine to cloned mammalian Alpha-2 adrenergic receptor expressed in cultured cells or from rat whole brain at 1 uM

Structure (SMILES) | inhibition [%]
COc1ccc(N2CCN(CC[C@H]3OCCc4ccccc43)CC2)cc1 | 0
